Bioassay records deposited in PubChem by several laboratories.
PvdQ acylase – P. aeruginosa PvdQ acylase inhibition; purified PvdQ acylase, fluorescence plate reader; inhibition, % at 10 µM; hit rate 0.063% among 340,000; in the data active = inhibition above about 30%, passing the limit was not always enough
HKDC1 inhibitor – inhibitors of human hexokinase HKDC1 | Q2TB90 | recombinant HKDC1, G6PDH/diaphorase resazurin coupled fluorescence | inhibition, % at 20 µM | hit rate 0.16% among 340,000;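 active = inhibition above about 35% when tested at 20 µM, limit read from the data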
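Material: recombinant HKDC1 hexokinase; Amount: HKDC1 at 5 µg/mL; Medium: Tris pH 8.0 buffer with MgCl2, Tween-20, BSA, BME; Schedule: 90 min reaction incubation at room temperature, dark; Technique: coupled resazurin fluorescence, excitation 525 nm, emission 613 nm.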
VIM-2 inhibitor – blocks Pseudomonas aeruginosa VIM-2 metallo-beta-lactamase | purified VIM-2, nitrocefin hydrolysis, epi-absorbance fluorescence | inhibition, % at 5.6 µM | hit rate 0.89% among 290,000;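 active = inhibition above the mean of all tested compounds plus 3 SD, cutoff set per screening run, cut at about 7.5% in these data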;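 note: red hydrolysis product quenches plate fluorescence so inhibitors raise well fluorescence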
beta cell repl – induces beta-cell replication in MIN6 cells; hit rate 0.29% among 330,000; MIN6 cells proliferation, ATPlite luminescence, 48 h; cells starved in 0.2% serum; 100% = growth in 10% serum; proliferation, % at 10 µM; AID 2380;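 active = compounds whose signal lies at least 3.5 SD above the mean of all wells on their plate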
ATG4B inhibitor – inhibitors of human ATG4B cysteine protease. Q9Y4P1. ATG4B cleavage of LC3-PLA2, NBD-HPC fluorescence, 1 h. inhibition, % at 8.33 µM. hit rate 0.51% among 340,000; in the data active = inhibition above about 40%
Target sequence (Q9Y4P1 whole entry, looked up): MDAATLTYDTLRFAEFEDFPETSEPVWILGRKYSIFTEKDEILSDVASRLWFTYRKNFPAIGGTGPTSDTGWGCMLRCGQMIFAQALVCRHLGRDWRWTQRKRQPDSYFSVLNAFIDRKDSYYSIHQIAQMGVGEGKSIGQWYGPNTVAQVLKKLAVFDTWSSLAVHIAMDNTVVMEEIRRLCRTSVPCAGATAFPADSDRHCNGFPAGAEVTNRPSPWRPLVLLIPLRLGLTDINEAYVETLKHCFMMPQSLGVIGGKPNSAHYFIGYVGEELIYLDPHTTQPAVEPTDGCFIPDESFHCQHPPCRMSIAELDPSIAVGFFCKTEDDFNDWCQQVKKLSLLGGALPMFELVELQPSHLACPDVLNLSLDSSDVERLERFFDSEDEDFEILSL
IMP-1 inh – inhibitors of Pseudomonas aeruginosa IMP-1 metallo-beta-lactamase; purified IMP-1, nitrocefin hydrolysis, epi-absorbance fluorescence; inhibition, % at 5.6 µM; hit rate 0.45% among 290,000; AID 1556;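 active = inhibition above the mean plus 3 SD of all compounds in the same screening run, cut at about 4.5% in these data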
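System – purified recombinant IMP-1 beta-lactamase · Input – IMP-1 dispensed at 0.2 nM · Timing – 15 min preincubation plus 25 min reaction at 25 °C · Signal – Epi-absorbance fluorescence, 480 nm excitation, 530 nm emission · Measure – percent IMP-1 inhibition derived from blank-referenced optical density · Controls – Enzyme-plus-DMSO low control, enzyme-free DMSO high control · Replication – singlicate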
VIM-2 inh confirm – VIM-2 inhibition, confirmation assay; shares compounds with IMP-1 inh; purified VIM-2 enzyme, nitrocefin absorbance; inhibition, % at 5.6 µM; hit rate 73% among 200; AID 1860; in the data active = inhibition above about 8%
TEM-1 inh 2 – blocks E. coli TEM-1 beta-lactamase, VIM-2 IMP-1 counter-screen. hit rate 50% among 200. shares compounds with IMP-1 inh. inhibition, % at 5.6 µM. nitrocefin absorbance inhibition; in the data active = inhibition above about 0.66%
Target sequence (P62593 whole entry, looked up): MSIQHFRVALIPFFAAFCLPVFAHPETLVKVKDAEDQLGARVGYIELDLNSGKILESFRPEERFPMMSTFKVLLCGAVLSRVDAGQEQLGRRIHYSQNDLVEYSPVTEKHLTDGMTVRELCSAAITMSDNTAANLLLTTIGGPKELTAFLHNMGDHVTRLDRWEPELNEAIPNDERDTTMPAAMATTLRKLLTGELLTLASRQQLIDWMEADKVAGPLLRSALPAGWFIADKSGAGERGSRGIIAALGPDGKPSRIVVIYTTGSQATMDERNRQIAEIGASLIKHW
IMP-1 confirm – confirmation of P. aeruginosa IMP-1 metallo-beta-lactamase inhibitors | shares compounds with IMP-1 inh | purified IMP-1 enzyme, absorbance substrate hydrolysis | inhibition, % at 5.6 µM | hit rate 60% among 200; in the data active = inhibition above about 4.9%
Each line names hits and unclear results; the compound was inactive in the other large screens (follow-up assays come after a bar, where shown). This is a sample that favours compounds with a hit; in the whole collection about 2% have one here.

CC(C)[C@H](Nc1nc(-c2ccccc2)nc2c1oc1ccccc12)C(=O)O	none
C=CCOc1ccccc1CN(C(=O)CCl)c1ccc2c(c1)OCO2	none
COCCCn1c(=NC(=O)c2ccccc2)c(C#N)cc2c(=O)n3cccc(C)c3nc21	VIM-2 inhibitor 9.3, IMP-1 inh 8.5 | VIM-2 inh confirm 17.6 | TEM-1 inh 2 31.6 | IMP-1 confirm 11.2
O=C(CCN1C(=O)/C(=C/c2ccc(Cl)cc2)SC1=S)NCCCn1ccnc1	VIM-2 inhibitor 18.5, IMP-1 inh 17.6 | VIM-2 inh confirm 28.1 | TEM-1 inh 2 1.2 | IMP-1 confirm 31.9
O=C1c2ccccc2-c2onc3ccc(NCCCn4ccnc4)c1c23	VIM-2 inhibitor 55.0, IMP-1 inh 4.6 (no result: PvdQ acylase) | VIM-2 inh confirm 88.8 | TEM-1 inh 2 69.2 | IMP-1 confirm 55.9
Cc1c(O)ccc(C(=O)CN2CCN(Cc3ccc4c(c3)OCO4)CC2)c1O	VIM-2 inhibitor 91.0, IMP-1 inh 87.4 (no result: beta cell repl) | VIM-2 inh confirm inactive | TEM-1 inh 2 inactive | IMP-1 confirm inactive
O=C(O)CCCN1C(=O)/C(=C/C=C/c2ccco2)SC1=S	ATG4B inhibitor 52.2, IMP-1 inh 10.0 | VIM-2 inh confirm inactive | TEM-1 inh 2 inactive | IMP-1 confirm inactive
Cc1n[nH]c(C)c1N1C(=O)c2cccc3c(N4CCCCCC4)ccc(c23)C1=O	VIM-2 inhibitor 20.2, IMP-1 inh 16.2 | VIM-2 inh confirm 27.4 | TEM-1 inh 2 20.8 | IMP-1 confirm 9.3
Cc1ccc(CNC(=O)CCCCCNC(=O)N2CCn3c2nc2ccccc23)cc1	none
COc1ccc(Cl)cc1C(=O)Nc1cccc(-c2ccc3nncn3n2)c1	VIM-2 inhibitor 26.1, IMP-1 inh 22.8 | VIM-2 inh confirm 33.7 | TEM-1 inh 2 3.0 | IMP-1 confirm 10.7
COc1ccc(OC)c(-c2csc(NC(=O)c3ccccc3F)n2)c1	none
COc1cc(OC)cc(C(=O)Nc2nnc(SCC(=O)NCc3ccco3)s2)c1	none
Cc1cc2nc3c(=O)[nH]c(=O)[nH]c3nc2c([N+](=O)[O-])c1N	VIM-2 inhibitor 12.4, IMP-1 inh 12.2 (no result: beta cell repl) | VIM-2 inh confirm 11.1 | TEM-1 inh 2 19.8 | IMP-1 confirm inactive
Cc1cccn2c(=O)c3cc(C(=O)NCCCn4ccnc4)n(C)c3nc12	VIM-2 inhibitor 10.3, IMP-1 inh 23.3 (no result: beta cell repl) | VIM-2 inh confirm 31.8 | TEM-1 inh 2 inactive | IMP-1 confirm inactive
N#Cc1nc(COc2ccccc2F)oc1NCCCn1ccnc1	VIM-2 inhibitor 10.1, IMP-1 inh 38.7 | VIM-2 inh confirm inactive | TEM-1 inh 2 inactive | IMP-1 confirm inactive
O=C(Nc1ccc(Cl)cc1)NC1CCCC1Cc1ccco1 (stereo not drawn)	none
O=C(CCCN1C(=O)S/C(=C/C=C/c2ccccc2)C1=O)Nc1ccc(C(=O)O)cc1	none
CCOc1ccc(-c2nnc(-c3ccncc3)o2)cc1	none
O=C(Nc1ccc(Oc2ccc(C(=O)O)c(C(=O)O)c2)cc1)c1cccs1	VIM-2 inhibitor 21.2, IMP-1 inh 5.4 | VIM-2 inh confirm 25.1 | TEM-1 inh 2 inactive | IMP-1 confirm inactive
COc1ccc(Cc2nnc(Nc3ccccc3OC)[nH]c2=O)cc1	none
COC(=O)c1c(NC(=O)C(=O)N2CCOCC2)sc2c1CCCC2	none
O=C(Nc1ccc(C(F)(F)F)cc1)c1ccc(NC(=O)C2CCCO2)cc1 (stereo not drawn)	VIM-2 inhibitor 9.1, IMP-1 inh 15.6 | VIM-2 inh confirm 9.9 | TEM-1 inh 2 inactive | IMP-1 confirm 9.8
CC(C)CC(=O)N1CCN(c2ccc(NC(=O)c3ccco3)cc2)CC1	none
COC(=O)C1C(c2ccccc2)C=CC(c2ccccc2)C1C(=O)O (stereo not drawn)	VIM-2 inhibitor 8.7, IMP-1 inh 60.7 | VIM-2 inh confirm inactive | TEM-1 inh 2 inactive | IMP-1 confirm 38.8
O=C(c1ccccc1)c1c2c(cc3sc4ccccc4[n+]13)-c1cccc3cccc-2c13	VIM-2 inhibitor 16.4, IMP-1 inh 10.3 (no result: beta cell repl) | VIM-2 inh confirm 10.7 | TEM-1 inh 2 inactive | IMP-1 confirm inactive
CCOCCCNc1c2c(nc3cc(-c4ccc(F)cc4)nn13)CCC2	none
Cc1nn(C)c(-c2n[nH]c(=S)n2-c2ccccc2)c1Cl	none
CCOCc1nnc(NC(=O)c2cc(OC)c(OC)cc2[N+](=O)[O-])s1	none
CCC(C)NC(=O)c1c(-c2cc(Cl)c(OC)c(Cl)c2)noc1C (stereo not drawn)	none
CC(C)OC(=O)c1cccc(NC(=O)CSc2nnc(N)s2)c1	none
CCOC(=O)c1c2c3c(cccc3n(C)c1=O)C(=O)c1ccccc1-2	VIM-2 inhibitor 14.7, IMP-1 inh 21.0 | VIM-2 inh confirm 19.6 | TEM-1 inh 2 1.4 | IMP-1 confirm 7.9
CCC(c1c(C)n(C)n(-c2ccccc2)c1=O)c1c(C)n(C)n(-c2ccccc2)c1=O	VIM-2 inhibitor 36.3, IMP-1 inh 39.2 | VIM-2 inh confirm inactive | TEM-1 inh 2 inactive | IMP-1 confirm inactive
COc1ccc(N=Nc2nc3cc(Br)c(Br)cc3n2C)c(OC)c1	VIM-2 inhibitor 10.1, IMP-1 inh 9.3 (no result: beta cell repl) | VIM-2 inh confirm inactive | TEM-1 inh 2 5.6 | IMP-1 confirm inactive
O=C(Nc1ccc2oc(-c3ccccc3F)nc2c1)c1ccc([N+](=O)[O-])o1	VIM-2 inhibitor 12.4, IMP-1 inh 41.5 | VIM-2 inh confirm 8.5 | TEM-1 inh 2 7.1 | IMP-1 confirm 24.3
Cc1ccc(N=Cc2sc(O)c3ccccc23)cc1	VIM-2 inhibitor 8.4, IMP-1 inh 23.7 | VIM-2 inh confirm 14.1 | TEM-1 inh 2 inactive | IMP-1 confirm inactive
O=C(NCc1cccc(F)c1)c1cccc(OC2CCN(C(=O)C3CC3)CC2)c1	none
Cc1cc(C)n2nc3nc4c(cc3c2n1)CCCC4	VIM-2 inhibitor 10.6, IMP-1 inh 5.0 | VIM-2 inh confirm 14.9 | TEM-1 inh 2 inactive | IMP-1 confirm inactive
CCN(CC)c1ccc2cc(C(=O)NCc3ccc(F)cc3)c(=N)oc2c1	IMP-1 inh 21.1 (no result: HKDC1 inhibitor, ATG4B inhibitor) | VIM-2 inh confirm 16.9 | TEM-1 inh 2 25.9 | IMP-1 confirm 13.3
CCOC(=O)c1ccc[n+]([O-])c1	none (no result: VIM-2 inhibitor, beta cell repl, IMP-1 inh)
COc1ccc2c(Cl)c(C(=O)NCCCn3ccnc3)sc2c1Cl	VIM-2 inhibitor 25.9, IMP-1 inh 35.0 | VIM-2 inh confirm 45.0 | TEM-1 inh 2 inactive | IMP-1 confirm 57.2
CN1/C(=C\C=C2/SC(=S)N(CC(=O)O)C2=O)C(C)(C)c2ccccc21	VIM-2 inhibitor 11.4, IMP-1 inh 16.5 | VIM-2 inh confirm 23.2 | TEM-1 inh 2 20.8 | IMP-1 confirm 20.9
C=CCN1C(=O)/C(=C2/Sc3ccccc3N2CC)SC1=S	none
